# Experiments:
# [1] = system: Pseudomonas aeruginosa; experiment: Antibacterial activity against Pseudomonas aeruginosa at 100 ug/100 uL after 24 hrs by tube broth dilution method; assay type: functional
# [2] = system: Salmonella typhi; experiment: (§1) Antibacterial activity against Salmonella typhi assessed per 100 uL of nutrient broth after 24 hrs by tube broth dilution method; assay type: functional, Salmonella enterica subsp. enterica serovar Typhi
# Method in brief: (§2)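 Tube broth dilution in nutrient broth against sensitive Salmonella typhi: 0.1 mL culture (10^4-10^6 cells/mL) was added to tubes holding 1 mL of test sample at different concentrations plus 1 mL nutrient broth. Tubes were incubated 24 h at 37 °C, growth inhibition was observed, and MIC was recorded. Ampicillin was run the same way as the standard.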
# [3] = system: Pseudomonas aeruginosa; experiment: Antibacterial activity against Pseudomonas aeruginosa assessed per 100 uL of nutrient broth after 24 hrs by tube broth dilution method; assay type: functional
# Method in brief: (§3)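 Tube broth dilution in nutrient broth. Sensitive bacterial culture (0.1 mL of 10^4-10^6 cells/mL) added to tubes holding 1 mL test sample at different concentrations plus 1 mL nutrient broth. Incubated 24 h at 37 °C, then growth inhibition scored visually. Ampicillin run the same way as reference. Minimum inhibitory concentration taken from the dilution series.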
# [4] = system: Salmonella typhi; experiment: as §1; assay type: functional, Salmonella enterica subsp. enterica serovar Typhi; method in brief: as §2; remark: listed apart in the source
# [5] = system: Escherichia coli; experiment: Antibacterial activity against Escherichia coli at 200 ug/100 uL after 24 hrs by tube broth dilution method; assay type: functional
# [6] = system: Shigella flexneri; experiment: Antibacterial activity against Shigella flexneri at 100 ug/100 uL after 24 hrs by tube broth dilution method; assay type: functional
# [7] = system: Shigella flexneri; experiment: Antibacterial activity against Shigella flexneri at 200 ug/100 uL after 24 hrs by tube broth dilution method; assay type: functional
# [8] = system: Escherichia coli; experiment: Antibacterial activity against Escherichia coli at 100 ug/100 uL after 24 hrs by tube broth dilution method; assay type: functional
# [9] = system: Pseudomonas aeruginosa; experiment: Antibacterial activity against Pseudomonas aeruginosa at 200 ug/100 uL after 24 hrs by tube broth dilution method; assay type: functional
# [10] = system: Escherichia coli; experiment: Antibacterial activity against Escherichia coli assessed per 100 uL of nutrient broth after 24 hrs by tube broth dilution method; assay type: functional; method in brief: as §3
# [11] = system: Salmonella typhi; experiment: Antibacterial activity against Salmonella typhi at 200 ug/100 uL after 24 hrs by tube broth dilution method; assay type: functional, Salmonella enterica subsp. enterica serovar Typhi; set-up: unit not given here
# [12] = system: Salmonella typhi; experiment: Antibacterial activity against Salmonella typhi at 100 ug/100 uL after 24 hrs by tube broth dilution method; assay type: functional, Salmonella enterica subsp. enterica serovar Typhi; set-up: unit not given here
SMILES,inhibition zone (IZ) [1] [mm],MIC [2] [µg],MIC [3] [µg],MIC [4] [µg],inhibition zone (IZ) [5] [mm],inhibition zone (IZ) [6] [mm],inhibition zone (IZ) [7] [mm],inhibition zone (IZ) [8] [mm],inhibition zone (IZ) [9] [mm],MIC [10] [µg],inhibition zone (IZ) [11],inhibition zone (IZ) [12]
CC1(C)S[C@@H]2[C@H](NC(=O)[C@H](N)c3ccccc3)C(=O)N2[C@H]1C(=O)O [AMPICILLIN],11,30,40,30,12,11,11,11,11,,,
C=C1[C@@H](N(C)C(C)=O)CC[C@]23C[C@]24CC[C@]2(C)[C@@H]([C@H](C)NC)CC[C@@]2(C)[C@@H]4CC[C@@H]13 [CYCLOBUXAMIDINE],,150,,,6,,,,,200,6,6
CC(=O)O[C@@H]1C[C@@]2(C)[C@@H]3C[C@@H]4OC[C@]5(C)[C@@H](NC(=O)c6ccccc6)CCC(=CC3=CC[C@]2(C)[C@H]1[C@H](C)N(C)C)[C@@H]45 [CYCLOBUXEINE F],6,100,10,100,,7,7,,8,,8,7
CN[C@@H](C)[C@H]1[C@H](O)C[C@@]2(C)[C@@H]3CC[C@H]4C(C)(C)[C@@H](N(C)C)C=C[C@@]45C[C@@]35CC[C@]12C [BUXASAMARINE],7,100,50,150,,,7,,9,,8,6
